Holding throughout (format): functional, organism-based
For one assay, the system named is Pseudomonas aeruginosa. Put plainly: Antibacterial activity against Pseudomonas aeruginosa ATCC 10145 after 6 to 8 hrs. In a few lines:
(§1)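 Stagnant liquid-culture proliferation assay at 37°C in broth cation-adjusted with 25 mg/L Ca²⁺ and 12.5 mg/L Mg²⁺, with compounds stamped into the wells. […] OD600 turbidity was read at 6–8 h (K. pneumoniae, E. cloacae, P. aeruginosa) or 24 h (A. baumannii). EC50 came from non-linear regression, averaged in log form over replicates.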

The subject of another assay is Acinetobacter baumannii. Put plainly: Antibacterial activity against Acinetobacter baumannii ATCC 19606 after 24 hrs. As to conditions: ATCC 19606 = CIP 70.34 = JCM 6841. The method, boiled down:
as §1

A further assay concerns Klebsiella pneumoniae. Nature of the assay: Antibacterial activity against Klebsiella pneumoniae ATCC 13883 after 6 to 8 hrs. The method, boiled down:
as §1

The test system of another assay is Enterobacter cloacae. Put plainly: Antibacterial activity against Enterobacter cloacae subsp. cloacae ATCC 13047 after 6 to 8 hrs. In a few lines:
as §1

Results on 25 molecules are retold here after ChEMBL document CHEMBL4152346, “Sulfonamido-2-arylbenzoxazole GroEL/ES Inhibitors as Potent Antibacterials against Methicillin-Resistant Staphylococcus aureus (MRSA)” (J Med Chem, 2018).

Activity calls are given as the source filed them. No rule for the calls is given here.

As to `O=S(=O)(Nc1ccc(-c2nc3cc(NS(=O)(=O)c4ccccc4Cl)ccc3o2)cc1)c1ccccc1Cl`, the result with Pseudomonas aeruginosa, in the assay with Acinetobacter baumannii, in the assay on Klebsiella pneumoniae and with Enterobacter cloacae was inactive.

With `N#Cc1ccc(S(=O)(=O)Nc2ccc(-c3nc4cc(NS(=O)(=O)c5ccc(C#N)cc5)ccc4o3)cc2)cc1`, the outcome with Pseudomonas aeruginosa, in the assay on Acinetobacter baumannii, in the assay with Klebsiella pneumoniae and with Enterobacter cloacae was inactive.

Take `COC(=O)c1ccccc1S(=O)(=O)Nc1ccc(-c2nc3cc(NS(=O)(=O)c4ccccc4C(=O)OC)ccc3o2)cc1`: the outcome in the assay on Pseudomonas aeruginosa, in the assay on Acinetobacter baumannii, with Klebsiella pneumoniae and in the assay on Enterobacter cloacae was inactive.

In the case of `O=S(=O)(Nc1ccc(-c2nc3cc(NS(=O)(=O)c4ccccc4C(F)(F)F)ccc3o2)cc1)c1ccccc1C(F)(F)F`, the outcome in the assay on Pseudomonas aeruginosa, in the assay with Acinetobacter baumannii, in the assay on Klebsiella pneumoniae and with Enterobacter cloacae was inactive.

Turning to `O=S(=O)(Cc1ccccc1)Nc1ccc(-c2nc3cc(NS(=O)(=O)Cc4ccccc4)ccc3o2)cc1`, the outcome with Pseudomonas aeruginosa, with Acinetobacter baumannii, in the assay with Klebsiella pneumoniae and in the assay with Enterobacter cloacae was inactive.

As for `O=S(=O)(Nc1ccc(-c2nc3cc(NS(=O)(=O)c4cccs4)ccc3o2)cc1)c1cccs1`, the outcome in the assay with Pseudomonas aeruginosa, in the assay with Acinetobacter baumannii, in the assay with Klebsiella pneumoniae and in the assay with Enterobacter cloacae was inactive.

With `COC(=O)c1ccc(S(=O)(=O)Nc2ccc(-c3nc4cc(NS(=O)(=O)c5ccc(C(=O)OC)cc5)ccc4o3)cc2)cc1`, the outcome in the assay on Pseudomonas aeruginosa, in the assay on Acinetobacter baumannii, in the assay with Klebsiella pneumoniae and with Enterobacter cloacae was inactive.

For `O=S(=O)(Nc1ccc(-c2nc3cc(NS(=O)(=O)c4ccc5nsnc5c4)ccc3o2)cc1)c1ccc2nsnc2c1`, the result in the assay with Pseudomonas aeruginosa, in the assay on Acinetobacter baumannii, with Klebsiella pneumoniae and in the assay on Enterobacter cloacae was inactive.

For the molecule `Nc1ccccc1S(=O)(=O)Nc1ccc(-c2nc3cc(NS(=O)(=O)c4ccccc4N)ccc3o2)cc1`, the outcome in the assay with Pseudomonas aeruginosa, in the assay with Acinetobacter baumannii, in the assay on Klebsiella pneumoniae and with Enterobacter cloacae was inactive.

As to `O=[N+]([O-])c1ccccc1S(=O)(=O)Nc1ccc(-c2nc3cc(NS(=O)(=O)c4ccccc4[N+](=O)[O-])ccc3o2)cc1`, the outcome with Pseudomonas aeruginosa, in the assay on Acinetobacter baumannii, with Klebsiella pneumoniae and in the assay with Enterobacter cloacae was inactive.

Take `Cc1ccc(S(=O)(=O)Nc2ccc(-c3nc4ccc(NS(=O)(=O)c5ccc(C)cc5)cc4[nH]3)cc2)cc1`: the outcome in the assay with Pseudomonas aeruginosa, in the assay on Acinetobacter baumannii, with Klebsiella pneumoniae and in the assay with Enterobacter cloacae was inactive.

`O=S(=O)(Nc1ccc(-c2nc3cc(NS(=O)(=O)c4ccc(C(F)(F)F)cc4)ccc3o2)cc1)c1ccc(C(F)(F)F)cc1`: the outcome with Pseudomonas aeruginosa, in the assay on Acinetobacter baumannii, in the assay with Klebsiella pneumoniae and in the assay on Enterobacter cloacae was inactive.

In the case of `COc1cccc(S(=O)(=O)Nc2ccc(-c3nc4cc(NS(=O)(=O)c5cccc(OC)c5)ccc4o3)cc2)c1`, the result with Pseudomonas aeruginosa, with Acinetobacter baumannii, with Klebsiella pneumoniae and in the assay with Enterobacter cloacae was inactive.

As to `O=S(=O)(Nc1ccc(-c2nc3cc(NS(=O)(=O)c4ccc(Br)cc4)ccc3o2)cc1)c1ccc(Br)cc1`, the result in the assay with Pseudomonas aeruginosa, in the assay with Acinetobacter baumannii, in the assay on Klebsiella pneumoniae and in the assay on Enterobacter cloacae was inactive.

As to `COc1ccc(S(=O)(=O)Nc2ccc(-c3nc4cc(NS(=O)(=O)c5ccc(OC)cc5)ccc4o3)cc2)cc1`, the outcome with Pseudomonas aeruginosa, in the assay with Acinetobacter baumannii, in the assay on Klebsiella pneumoniae and in the assay with Enterobacter cloacae was inactive.

In the case of `O=S(=O)(Nc1ccc(-c2nc3cc(NS(=O)(=O)c4ccccc4O)ccc3o2)cc1)c1ccccc1O`, the outcome in the assay with Pseudomonas aeruginosa, in the assay on Acinetobacter baumannii, in the assay on Klebsiella pneumoniae and with Enterobacter cloacae was inactive.

Consider `O=S(=O)(Nc1ccc(-c2nc3cc(NS(=O)(=O)c4cccc(F)c4)ccc3o2)cc1)c1cccc(F)c1`, for which the outcome in the assay with Pseudomonas aeruginosa, in the assay on Acinetobacter baumannii, with Klebsiella pneumoniae and in the assay on Enterobacter cloacae was inactive.

For the molecule `Nc1ccc(S(=O)(=O)Nc2ccc(-c3nc4cc(NS(=O)(=O)c5ccc(N)cc5)ccc4o3)cc2)cc1`, the outcome in the assay on Pseudomonas aeruginosa, in the assay with Acinetobacter baumannii, in the assay on Klebsiella pneumoniae and with Enterobacter cloacae was inactive.

Take `O=[N+]([O-])c1cccc(S(=O)(=O)Nc2ccc(-c3nc4cc(NS(=O)(=O)c5cccc([N+](=O)[O-])c5)ccc4o3)cc2)c1`: the result in the assay with Pseudomonas aeruginosa, in the assay on Acinetobacter baumannii, with Klebsiella pneumoniae and in the assay with Enterobacter cloacae was inactive.

For the molecule `O=S(=O)(Nc1ccc(-c2nc3cc(NS(=O)(=O)c4cccc(Br)c4)ccc3o2)cc1)c1cccc(Br)c1`, the outcome in the assay on Pseudomonas aeruginosa, with Acinetobacter baumannii, in the assay on Klebsiella pneumoniae and in the assay on Enterobacter cloacae was inactive.

With `O=S(=O)(Nc1ccc(-c2nc3cc(NS(=O)(=O)c4ccc(F)cc4)ccc3o2)cc1)c1ccc(F)cc1`, the outcome in the assay with Pseudomonas aeruginosa, with Acinetobacter baumannii, in the assay with Klebsiella pneumoniae and with Enterobacter cloacae was inactive.

Turning to `Nc1cccc(S(=O)(=O)Nc2ccc(-c3nc4cc(NS(=O)(=O)c5cccc(N)c5)ccc4o3)cc2)c1`, the result in the assay with Pseudomonas aeruginosa, in the assay on Acinetobacter baumannii, with Klebsiella pneumoniae and in the assay on Enterobacter cloacae was inactive.

With `N#Cc1ccccc1S(=O)(=O)Nc1ccc(-c2nc3cc(NS(=O)(=O)c4ccccc4C#N)ccc3o2)cc1`, the result with Pseudomonas aeruginosa, in the assay with Acinetobacter baumannii, in the assay with Klebsiella pneumoniae and with Enterobacter cloacae was inactive.

As to `O=S(=O)(Nc1ccc(-c2nc3cc(NS(=O)(=O)c4ccc(O)cc4)ccc3o2)cc1)c1ccc(O)cc1`, the result in the assay with Pseudomonas aeruginosa, with Acinetobacter baumannii, in the assay with Klebsiella pneumoniae and in the assay on Enterobacter cloacae was Active.

As for `COC(=O)c1cccc(S(=O)(=O)Nc2ccc(-c3nc4cc(NS(=O)(=O)c5cccc(C(=O)OC)c5)ccc4o3)cc2)c1`, the result in the assay on Pseudomonas aeruginosa, in the assay with Acinetobacter baumannii, in the assay on Klebsiella pneumoniae and in the assay on Enterobacter cloacae was inactive.
